Results on 26 molecules are retold here after ChEMBL document CHEMBL1138994, “Probing structure/affinity relationships for the Plasmodium falciparum hexose transporter with glucose derivatives” (Bioorg Med Chem Lett, 2006).

Molecules are shown by their SMILES. Calls of active or inactive are those of the source. The calls are words filed in the database; no cut-off is given here. A value given as a limit tells only on which side of the number the result lay.

For experiment [1], the target named is T1, Hexose transporter 1 (Plasmodium falciparum, UniProt O97467).
T1 sequence (O97467 whole entry): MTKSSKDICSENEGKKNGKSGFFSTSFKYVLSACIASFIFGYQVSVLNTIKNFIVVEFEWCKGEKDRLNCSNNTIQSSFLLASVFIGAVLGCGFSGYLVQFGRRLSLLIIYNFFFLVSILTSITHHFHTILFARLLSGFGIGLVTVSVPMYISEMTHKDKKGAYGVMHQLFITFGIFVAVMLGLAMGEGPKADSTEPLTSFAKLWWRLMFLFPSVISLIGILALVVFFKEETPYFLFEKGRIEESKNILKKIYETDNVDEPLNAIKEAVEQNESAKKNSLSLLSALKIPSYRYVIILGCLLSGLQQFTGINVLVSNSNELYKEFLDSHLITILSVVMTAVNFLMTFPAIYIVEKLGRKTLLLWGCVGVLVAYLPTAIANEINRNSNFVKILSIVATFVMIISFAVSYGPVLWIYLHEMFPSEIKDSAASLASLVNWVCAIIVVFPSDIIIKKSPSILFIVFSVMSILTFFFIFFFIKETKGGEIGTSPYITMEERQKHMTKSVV
Put plainly: Inhibition of D-glucose uptake mediated by PfHT expressed in Xenopus oocytes. Type of experiment: functional, cell-based, Oocyte. The procedure, abridged: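 Oocyte-expressed PfHT assay; values are means of three experiments with standard error of the mean, or two individual experiments where marked.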

In experiment [2] the target is T2, Solute carrier family 2, facilitated glucose transporter member 1 (Homo sapiens) (UniProt P11166).
T2 sequence (whole entry): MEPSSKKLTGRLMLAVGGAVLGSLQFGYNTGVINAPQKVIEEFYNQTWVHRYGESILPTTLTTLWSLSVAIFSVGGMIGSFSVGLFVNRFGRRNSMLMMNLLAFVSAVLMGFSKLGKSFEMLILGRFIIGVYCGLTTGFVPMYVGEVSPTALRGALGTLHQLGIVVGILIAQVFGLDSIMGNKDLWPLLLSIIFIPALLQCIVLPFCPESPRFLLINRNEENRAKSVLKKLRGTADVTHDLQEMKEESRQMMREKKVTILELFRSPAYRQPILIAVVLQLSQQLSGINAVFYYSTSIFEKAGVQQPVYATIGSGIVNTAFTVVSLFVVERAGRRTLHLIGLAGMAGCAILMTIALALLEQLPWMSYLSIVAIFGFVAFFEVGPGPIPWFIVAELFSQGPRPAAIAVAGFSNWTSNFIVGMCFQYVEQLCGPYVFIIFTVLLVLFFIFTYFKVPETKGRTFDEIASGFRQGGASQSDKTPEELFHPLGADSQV
As to the kind of experiment: Inhibitory activity against GLUT1.

Usually Ki stands for a measure of affinity in units of concentration, obtained from inhibition or displacement. As for `CCCCCCCCCO[C@H]1[C@H](O)[C@@H](CO)OC(O)[C@@H]1O` (stereo partly specified), the Ki in experiment [1] (read-out: Ki) was determined as 32 µM. Besides, the inhibition result in experiment [2] is “inactive”.

As to `C=CCCCCCCCOCCO[C@H]1[C@H](O)[C@@H](CO)OC(O)[C@@H]1O` (stereo partly specified), the inhibition constant (Ki) in experiment [1] (read-out: Ki) amounted to 590 µM. The inhibition result in experiment [2] is “inactive”.

Take `CCCCCCCCCCCCCCCCCCO[C@H]1[C@H](O)[C@@H](CO)OC(O)[C@@H]1O` (stereo partly specified): the inhibition constant (Ki) in experiment [1] (read-out: Ki) was > 500 µM. Moreover, the inhibition result in experiment [2] was “inactive”.

Regarding `CCCCCCCCCCCCO[C@H]1[C@H](O)[C@@H](CO)OC(O)[C@@H]1O` (stereo partly specified), the inhibition constant (Ki) in experiment [1] (read-out: Ki) worked out at 30 µM. In addition, in experiment [2], the inhibition entry was “inactive”.

On to `C=CCCCCCCCCCCO[C@H]1[C@H](O)[C@@H](CO)OC(O)[C@@H]1O` (stereo partly specified), for which, in experiment [1] (read-out: Ki), the Ki amounted to 36 µM. In experiment [2], the inhibition result is “inactive”.

Consider `COC(=O)CCCCCCC#CCCCCCCCO[C@H]1[C@H](O)[C@@H](CO)OC(O)[C@@H]1O` (stereo partly specified), for which the inhibition constant Ki in experiment [1] (read-out: Ki) is > 500 µM. The inhibition result in experiment [2] is “inactive”.

Regarding `OC[C@H]1OC(O)[C@H](O)[C@@H](OCCCCCCCC(F)(F)C(F)(F)C(F)(F)C(F)(F)C(F)(F)C(F)(F)F)[C@@H]1O` (stereo partly specified), the inhibition constant (Ki) in experiment [1] (read-out: Ki) is 130 µM. The inhibition entry in experiment [2] was “inactive”.

In the case of `C=CCCCCCCCCO[C@H]1[C@H](O)[C@@H](CO)OC(O)[C@@H]1O` (stereo partly specified), the Ki in experiment [1] (read-out: Ki) turned out to be 49 µM. Further, the inhibition result in experiment [2] is “inactive”.

On to `C=CCCCCCCCO[C@H]1[C@H](O)[C@@H](CO)OC(O)[C@@H]1O` (stereo partly specified), for which, in experiment [1] (read-out: Ki), the inhibition constant (Ki) turned out to be 41 µM. In addition, the inhibition result in experiment [2] was “inactive”.

With `CCCCCCCCCCO[C@H]1[C@H](O)[C@@H](CO)OC(O)[C@@H]1O` (stereo partly specified), in experiment [1] (read-out: Ki), the inhibition constant (Ki) turned out to be 19 µM. Further, in experiment [2], the inhibition entry is “inactive”.

Take `C=CCOCCOCCO[C@H]1[C@H](O)[C@@H](CO)OC(O)[C@@H]1O` (stereo partly specified): the Ki entry in experiment [1] (oocyte) is listed as “Not Active”. Besides, in experiment [2], the inhibition result is “inactive”.

On to `CCCCCCCCCCCO[C@H]1[C@H](O)[C@@H](CO)OC(O)[C@@H]1O` (stereo partly specified), for which the Ki in experiment [1] (read-out: Ki) is 23 µM. Moreover, the inhibition entry in experiment [2] is “inactive”.

In the case of `CCCCCCCCCCCCCCCCCCCCO[C@H]1[C@H](O)[C@@H](CO)OC(O)[C@@H]1O` (stereo partly specified), the inhibition entry in experiment [2] was “inactive”.

Take `CCCCCCCO[C@H]1[C@H](O)[C@@H](CO)OC(O)[C@@H]1O` (stereo partly specified): the inhibitory constant (Ki) in experiment [1] (read-out: Ki) is < 500 µM. The inhibition entry in experiment [2] was “inactive”.

Regarding `OC[C@H]1OC(O)[C@H](O)[C@@H](OCCCCCc2ccccc2)[C@@H]1O` (stereo partly specified), in experiment [1] (read-out: Ki), the inhibition constant (Ki) was found to be 64 µM. In addition, in experiment [2], the inhibition result is “inactive”.

With `C=CCOCCO[C@H]1[C@H](O)[C@@H](CO)OC(O)[C@@H]1O` (stereo partly specified), the inhibitory constant (Ki) in experiment [1] (read-out: Ki) is > 500 µM. The inhibition result in experiment [2] is “inactive”.

As to `OC[C@H]1OC(O)[C@H](O)[C@@H](OCCCC(F)(F)C(F)(F)C(F)(F)C(F)(F)C(F)(F)C(F)(F)F)[C@@H]1O` (stereo partly specified), the Ki in experiment [1] (read-out: Ki) is > 500 µM. The inhibition entry in experiment [2] is “inactive”.

Take `CCCCc1ccc(CCCCCO[C@H]2[C@H](O)[C@@H](CO)OC(O)[C@@H]2O)cc1` (stereo partly specified): the inhibition constant Ki in experiment [1] (read-out: Ki) amounted to 81 µM. The inhibition entry in experiment [2] is “inactive”.

Regarding `CCCCCCCCCCCCCCO[C@H]1[C@H](O)[C@@H](CO)OC(O)[C@@H]1O` (stereo partly specified), in experiment [1] (read-out: Ki), the Ki is > 500 µM. Further, the inhibition entry in experiment [2] was “inactive”.

For the molecule `OC[C@H]1OC(O)[C@H](O)[C@@H](OCCCCCCCCc2ccccc2)[C@@H]1O` (stereo partly specified), the Ki in experiment [1] (read-out: Ki) was 148 µM. Also, in experiment [2], the inhibition entry was “inactive”.

Consider `CCCCCCCC/C=C/CCCCCCO[C@H]1[C@H](O)[C@@H](CO)OC(O)[C@@H]1O` (stereo partly specified), for which the inhibition constant Ki in experiment [1] (read-out: Ki) was > 500 µM. Besides, the inhibition entry in experiment [2] was “inactive”.

For the molecule `C=CCCCCCCCCCCCCCO[C@H]1[C@H](O)[C@@H](CO)OC(O)[C@@H]1O` (stereo partly specified), the Ki in experiment [1] (read-out: Ki) was found to be 37 µM. For the same molecule, the inhibition entry in experiment [2] is “inactive”.

For the molecule `O=C(NCCCO[C@H]1[C@H](O)[C@@H](CO)OC(O)[C@@H]1O)C(F)(F)C(F)(F)C(F)(F)C(F)(F)C(F)(F)C(F)(F)F` (stereo partly specified), in experiment [1] (oocyte), the inhibitory constant (Ki) entry was “Not Active”. Moreover, in experiment [2], the inhibition result was “inactive”.

For `C=CCOCCCCCCCO[C@H]1[C@H](O)[C@@H](CO)OC(O)[C@@H]1O` (stereo partly specified), the Ki in experiment [1] (read-out: Ki) is > 500 µM. Further, the inhibition entry in experiment [2] is “inactive”.

Turning to `C=CCCCCCCCCCO[C@H]1[C@H](O)[C@@H](CO)OC(O)[C@@H]1O` (stereo partly specified), the inhibitory constant (Ki) in experiment [1] (read-out: Ki) came to 53 µM. In addition, the inhibition result in experiment [2] was “inactive”.

For the molecule `CCCCCCCCO[C@H]1[C@H](O)[C@@H](CO)OC(O)[C@@H]1O` (stereo partly specified), in experiment [1] (read-out: Ki), the Ki was found to be 30 µM. In addition, the inhibition entry in experiment [2] is “inactive”.
